According to ChEMBL document CHEMBL5036380, “New Highly Potent NLRP3 Inhibitors: Furanochalcone Velutone F Analogues” (ACS Med Chem Lett, 2022):
The source made the active and inactive calls. The rule behind the calls is not given here.

Key:
THP-1 [1] = assay: Antiinflammatory activity in human THP-1 cells assessed as inhibition of LPS-induced IL-1beta secretion in LPS stimulation for 3 hrs followed by pretreatment at 2uM for 40 min before induced with nigericin for 40 min measured by ELISA; type: functional; conditions: for inhibition at 2 µM: THP-1, 1.333 h, time 80 min; for inhibition: time 80.0 min
Procedure, shortened: (§1)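 THP-1 cells (2 × 10^5 cells/mL) differentiated with PMA (100 ng/mL) for 24 h. Next day, primed with LPS (1 μg/mL) for 3 h, then compound for 40 min, then nigericin (10 μM) for 40 min. IL-1β in supernatant measured by ELISA; % inhibition as mean ± SD of three independent experiments. The single-concentration screen used 2 μM.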

THP-1 [2] = assay: Antiinflammatory activity in human THP-1 cells assessed as inhibition of LPS-induced IL-1beta secretion in LPS stimulation for 3 hrs followed by pretreatment for 40 min before induced with nigericin for 40 min measured by ELISA; type: functional; conditions: time 80 min; 1.333 h; procedure, shortened: as §1
THP-1 [3] = assay: Cytotoxicity against human THP-1 cells assessed as reduction in cell viability at 0.05 to 6.4 uM measured after 90 mins by CCK8 assay; type: cell-based; conditions: thp-1, 1.5 h, dose 0.05-6.4 µM
Procedure, shortened: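 THP-1 cells preincubated with compound (0.05–6.4 μM) for 1.5 h; viability read by CCK8 assay.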

Spleen = assay: Downregulation of IL-1beta level in spleen of LPS treated C57BL/6J mouse at 10 mg/kg, iv measured after 6 hrs by ELISA

## COc1c(/C=C/C(=O)c2cccc(C(F)(F)F)n2)cc(OC)c2occc12
THP-1 [1]
  inhibition at 2 µM: 32.4%

## COc1ccc(OC)c(/C=C/C(=O)c2ccc(F)cc2)c1
THP-1 [1]
  inhibition at 2 µM: 91.1%

## COc1c(/C=C/C(=O)c2ccc(C(F)(F)F)cc2)cc(OC)c2occc12
THP-1 [1]
  inhibition at 2 µM: 50%

## COc1cc(-c2ccccc2NS(C)(=O)=O)c(OC)cc1/C=C/C(=O)c1ccc(F)cc1
THP-1 [2]
  Activity: 0.407 µM
THP-1 [1]
  inhibition at 2 µM: 101%
THP-1 [3]
  Activity: Non-Toxic

## COc1c(/C=C/C(=O)Nc2cccc(Br)n2)cc(OC)c2occc12
THP-1 [1]
  inhibition: inactive

## COc1c(/C=C/C(=O)Nc2cccc(C(F)(F)F)c2)cc(OC)c2occc12
THP-1 [1]
  inhibition: inactive

## COc1c(/C=C/C(=O)c2ccccn2)cc(OC)c2occc12
THP-1 [1]
  inhibition at 2 µM: 56.9%

## COc1c(/C=C/C(=O)c2cccc(-c3cccs3)n2)cc(OC)c2occc12
THP-1 [1]
  inhibition at 2 µM: 15.9%

## COc1c(C(=O)/C=C/c2ccccc2)cc(OC)c2occc12
THP-1 [1]
  inhibition at 2 µM: 15.5%

## COc1cc(-c2ccccc2C)c(OC)cc1/C=C/C(=O)c1ccc(F)cc1
THP-1 [1]
  inhibition: inactive

## C=CC(=O)N(Cc1cc(OC)c2occc2c1OC)c1cccc(C(F)(F)F)c1
THP-1 [1]
  inhibition: inactive

## C=CC(=O)N(Cc1cc(OC)c2occc2c1OC)c1ccccc1
THP-1 [1]
  inhibition at 2 µM: 31.8%

## COc1cc(NS(C)(=O)=O)c(OC)cc1/C=C/C(=O)c1ccc(F)cc1
THP-1 [1]
  inhibition: inactive

## COc1cc(-c2ccsc2)c(OC)cc1/C=C/C(=O)c1ccc(F)cc1
THP-1 [1]
  inhibition: inactive

## COc1c(/C=C/C(=O)c2ccco2)cc(OC)c2occc12
THP-1 [1]
  inhibition at 2 µM: 32.8%

## COc1cc(C(=O)/C=C/c2cc(OC)c3occc3c2OC)cc(OC)c1OC
THP-1 [1]
  inhibition at 2 µM: 42%

## COc1c(/C=C/C(=O)C2CC2)cc(OC)c2occc12
THP-1 [1]
  inhibition at 2 µM: 8.7%

## COc1c(CCC(=O)c2ccc(F)cc2)cc(OC)c2occc12
THP-1 [1]
  inhibition: inactive

## C=CC(=O)N(Cc1cc(OC)c2occc2c1OC)c1ccc(F)cc1
THP-1 [1]
  inhibition at 2 µM: 15%

## COc1cncc(-c2cc(OC)c(/C=C/C(=O)c3ccc(F)cc3)cc2OC)c1
THP-1 [1]
  inhibition: inactive

## COc1cc(/C=C/C(=O)c2ccc(F)cc2)c(OC)cc1C=C(C)C
THP-1 [1]
  inhibition: inactive

## C=CC(=O)N(Cc1cc(OC)c2occc2c1OC)c1cccc(Br)n1
THP-1 [1]
  inhibition: inactive

## COc1cc(-c2cc(F)cc(F)c2)c(OC)cc1/C=C/C(=O)c1ccc(F)cc1
THP-1 [1]
  inhibition: inactive

## COc1c(/C=C/C(=O)Nc2ccccc2)cc(OC)c2occc12
THP-1 [1]
  inhibition at 2 µM: 7.4%

## COc1c(CCC(=O)c2cccc(C(F)(F)F)c2)cc(OC)c2occc12
THP-1 [1]
  inhibition: inactive

## COc1c(/C=C/C(=O)c2cccc(O)c2)cc(OC)c2occc12
THP-1 [1]
  inhibition at 2 µM: 60.5%

## COc1cc(-c2cccc(Cl)c2)c(OC)cc1/C=C/C(=O)c1ccc(F)cc1
THP-1 [1]
  inhibition: inactive

## COc1c(/C=C/C(=O)O)cc(OC)c2occc12
THP-1 [1]
  inhibition at 2 µM: 5.2%

## CC(C)(O)c1coc(S(=O)(=O)NC(=O)Nc2c3c(cc4c2CCC4)CCC3)c1
THP-1 [1]
  inhibition at 2 µM: 106%

## COc1c(/C=C/C(=O)c2ccc(F)cc2)cc(OC)c2occc12
THP-1 [2]
  Activity: 0.656 µM
THP-1 [1]
  inhibition at 2 µM: 88.2%
THP-1 [3]
  Activity: Non-Toxic

## COc1cc(NS(=O)(=O)C2CC2)c(OC)cc1/C=C/C(=O)c1ccc(F)cc1
THP-1 [1]
  inhibition at 2 µM: 24.8%

## COc1cc(-c2cn[nH]c2)c(OC)cc1/C=C/C(=O)c1ccc(F)cc1
THP-1 [1]
  inhibition: inactive

## COc1c(/C=C/C(=O)c2cccc(Br)n2)cc(OC)c2occc12
THP-1 [1]
  inhibition at 2 µM: 67.7%

## COc1c(/C=C/C(=O)c2cccc(F)c2)cc(OC)c2occc12
THP-1 [1]
  inhibition at 2 µM: 51.4%

## COc1c(/C=C/C(=O)c2ccc(N)cc2)cc(OC)c2occc12
THP-1 [1]
  inhibition: inactive

## COc1c(CCC(=O)c2cccc(Br)n2)cc(OC)c2occc12
THP-1 [1]
  inhibition at 2 µM: 10.7%

## COc1c(/C=C/C(=O)c2ccc(C#N)cc2)cc(OC)c2occc12
THP-1 [1]
  inhibition at 2 µM: 27.6%

## COc1c(/C=C/C(=O)c2ccc[nH]2)cc(OC)c2occc12
THP-1 [1]
  inhibition at 2 µM: 10.3%

## COc1c(CCC(=O)c2ccccc2)cc(OC)c2occc12
THP-1 [1]
  inhibition: inactive

## COc1c(/C=C/C(=O)c2cccc(C(F)(F)F)c2)cc(OC)c2occc12
THP-1 [1]
  inhibition at 2 µM: 64.7%

## COc1cc(-c2ccoc2)c(OC)cc1/C=C/C(=O)c1ccc(F)cc1
THP-1 [1]
  inhibition at 2 µM: 38.5%

## COc1c(/C=C/C(=O)c2cccc(C)c2)cc(OC)c2occc12
THP-1 [1]
  inhibition at 2 µM: 75%

## COc1c(/C=C/C(=O)Nc2ccc(F)cc2)cc(OC)c2occc12
THP-1 [1]
  inhibition: inactive

## COc1c(/C=C/C(=O)c2ccc(Cl)cn2)cc(OC)c2occc12
THP-1 [1]
  inhibition at 2 µM: 20.3%

## COc1cc(/C=C/C(=O)c2ccc(F)cc2)c(OC)cc1C
THP-1 [1]
  inhibition at 2 µM: 80.6%

## COc1c(/C=C/C(=O)c2ccc(Br)cc2)cc(OC)c2occc12
THP-1 [1]
  inhibition at 2 µM: 50.1%

## COc1c(/C=C/C(=O)c2ccccc2)cc(OC)c2occc12
Spleen
  Activity: Active
THP-1 [1]
  inhibition at 2 µM: 50.8%

## COc1c(/C=C/C(=O)c2cccc(-c3ccccc3)n2)cc(OC)c2occc12
THP-1 [1]
  inhibition at 2 µM: 15.9%

## COc1c(/C=C/C(=O)c2ccc3ccccc3n2)cc(OC)c2occc12
THP-1 [1]
  inhibition at 2 µM: 32.1%

## COc1cc(-c2ccccc2S(C)(=O)=O)c(OC)cc1/C=C/C(=O)c1ccc(F)cc1
THP-1 [2]
  Activity: 0.325 µM
THP-1 [1]
  inhibition at 2 µM: 102%
THP-1 [3]
  Activity: Non-Toxic

## COc1c(/C=C/C(=O)c2ccccc2F)cc(OC)c2occc12
THP-1 [1]
  inhibition at 2 µM: 50.4%

## COc1c(/C=C/C(=O)c2ccccc2N)cc(OC)c2occc12
THP-1 [1]
  inhibition at 2 µM: 19.8%

## COc1c(/C=C/C(=O)c2cccc(N)c2)cc(OC)c2occc12
THP-1 [1]
  inhibition at 2 µM: 58.8%
